Active and inactive are the calls of the source. No cut-off for these calls is given here.
Legend:
[1] = molecular target: 5-hydroxytryptamine receptor 4 (Homo sapiens) (UniProt Q13639); test: Agonist activity at human 5-HT4R expressed in GloSensor-22F6 expressing 2B2 cells co-expressing Galpha-s assessed as increase in cAMP accumulation up to 60 mins by luminometry relative to control 5-HT; format: functional, cell-based
How it was run: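 Cells carrying a cAMP luminescence biosensor were additionally transduced with Gαs and human 5-HT4R, then seeded at 25 x 10³ cells/well 24 h ahead. Ligands (up to 10 µM) were added with 1 mM final IBMX.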

[2] = molecular target: 5-hydroxytryptamine receptor 4 (Homo sapiens) (UniProt Q13639); test: Partial agonist activity at Rluc-tagged human 5-HT4 receptor expressed in human SH-5YSY cells co-expressing RGFP-fused to Gbeta1 assessed as inhibition of serotonin-induced coupling by BRET assay; format: functional, cell-based
[3] = molecular target: 5-hydroxytryptamine receptor 4 (Cavia porcellus, UniProt O70528); test: Displacement of [3H]GR113808 from serotonin 5-HT4 receptor in Dunkin-Hartley guinea pigs striatal nuclei membranes incubated for 30 mins by liquid scintillation counting
Chain of 5-hydroxytryptamine receptor 4 (O70528 whole entry): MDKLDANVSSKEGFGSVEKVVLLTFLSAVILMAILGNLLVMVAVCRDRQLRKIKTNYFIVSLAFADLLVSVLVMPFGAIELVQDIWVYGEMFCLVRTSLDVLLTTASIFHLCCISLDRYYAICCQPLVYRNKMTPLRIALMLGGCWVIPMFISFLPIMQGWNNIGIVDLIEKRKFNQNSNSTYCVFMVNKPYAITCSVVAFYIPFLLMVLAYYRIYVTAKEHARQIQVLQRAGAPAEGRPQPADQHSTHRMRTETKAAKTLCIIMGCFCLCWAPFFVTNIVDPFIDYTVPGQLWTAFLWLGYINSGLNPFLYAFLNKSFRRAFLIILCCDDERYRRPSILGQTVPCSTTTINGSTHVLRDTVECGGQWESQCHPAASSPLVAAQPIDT

Chain of 5-hydroxytryptamine receptor 4 (Homo sapiens) (Q13639 whole entry, the tested form may be a part): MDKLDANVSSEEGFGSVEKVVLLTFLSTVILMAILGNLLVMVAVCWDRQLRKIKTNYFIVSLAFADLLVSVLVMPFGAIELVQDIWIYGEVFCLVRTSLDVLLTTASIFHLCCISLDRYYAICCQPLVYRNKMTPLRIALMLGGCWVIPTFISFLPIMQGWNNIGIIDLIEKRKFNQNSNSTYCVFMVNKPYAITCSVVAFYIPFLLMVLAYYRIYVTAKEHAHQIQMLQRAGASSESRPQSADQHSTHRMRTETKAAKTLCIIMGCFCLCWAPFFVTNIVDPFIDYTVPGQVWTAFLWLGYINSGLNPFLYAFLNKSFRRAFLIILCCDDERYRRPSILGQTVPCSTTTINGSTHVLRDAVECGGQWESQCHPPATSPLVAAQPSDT

SMILES: COc1cc(N)c(Cl)cc1C(=O)OCCN1CCC(NC(=O)NCCOCCOCCOCCOCCOCCOCCOCCOCCn2cc(CNC(=O)NCCCN(C)CCCNC(=O)NCc3cn(CCOCCOCCOCCOCCOCCOCCOCCOCCNC(=O)NC4CCN(CCOC(=O)c5cc(Cl)c(N)cc5OC)CC4)nn3)nn2)CC1
- Ratio [1]: 0.16
- Activity [2]: Active
- Ki [3]: 9 nM

SMILES: COc1cc(N)c(Cl)cc1C(=O)N[C@H]1CCN(CCCOc2ccc(F)cc2)C[C@H]1OC
- Activity [2]: Active

SMILES: COc1cc(N)c(Cl)cc1C(=O)OCCN1CCC(NC(=O)NCCOCCOCCOCCOCCOCCOCCOCCOCCn2cc(CNC(=O)NCCCN(CCCCN(CCCNC(=O)NCc3cn(CCOCCOCCOCCOCCOCCOCCOCCOCCNC(=O)NC4CCN(CCOC(=O)c5cc(Cl)c(N)cc5OC)CC4)nn3)CCCNC(=O)NCc3cn(CCOCCOCCOCCOCCOCCOCCOCCOCCNC(=O)NC4CCN(CCOC(=O)c5cc(Cl)c(N)cc5OC)CC4)nn3)CCCNC(=O)NCc3cn(CCOCCOCCOCCOCCOCCOCCOCCOCCNC(=O)NC4CCN(CCOC(=O)c5cc(Cl)c(N)cc5OC)CC4)nn3)nn2)CC1
- Ratio [1]: 0.14
- Activity [2]: Active
- Ki [3]: 4.5 nM

SMILES: COc1cc(N)c(Cl)cc1C(=O)OCCN1CCC(NC(=O)NCCOCCOCCNC(=O)NC2CCN(CCOC(=O)c3cc(Cl)c(N)cc3OC)CC2)CC1
- Ratio [1]: 0.28
- Activity [2]: Active
- Ki [3]: 4 nM

SMILES: COc1cc(N)c(Cl)cc1C(=O)OCCCN1CCCCC1
- Ratio [1]: 0.09
- Activity [2]: Active

SMILES: COc1cc(N)c(Cl)cc1C(=O)OCCN1CCCCC1
- Activity [2]: Active

SMILES: COc1cc(N)c(Cl)cc1C(=O)OCCN1CCC(NC(=O)NCCOCCOCCNC(=O)NCC(=O)O)CC1
- Ratio [1]: 0.21
- Activity [2]: Active
- Ki [3]: 61 nM

SMILES: COc1cc(N)c(Cl)cc1C(=O)OCCN1CCC(NC(=O)NCCOCCOCCOCCOCCOCCOCCOCCOCCN=[N+]=[N-])CC1
- Ratio [1]: 0.18
- Activity [2]: Active
- Ki [3]: 121 nM

SMILES: COc1cc(N)c(Cl)cc1C(=O)OCCN1CCC(NC(=O)OC(C)(C)C)CC1
- Ratio [1]: 0.21
- Activity [2]: Active
- Ki [3]: 30 nM

SMILES: CCCCNC(=O)NC1CCN(CCOC(=O)c2cc(Cl)c(N)cc2OC)CC1
- Ratio [1]: 0.24
- Activity [2]: Active
- Ki [3]: 13 nM

SMILES: COc1cc(N)c(Cl)cc1C(=O)OCCN1CCC(NC(=O)NCCOCCOCCNC(=O)NCC(=O)OCc2ccccc2)CC1
- Ratio [1]: 0.15
- Activity [2]: Active
- Ki [3]: 4 nM

From ChEMBL document CHEMBL4138046, “Multivalent ligands for the serotonin 5-HT4 receptor” (Medchemcomm, 2017)
